# CYP2C9 act: human CYP2C9 activators, primary screen, biochemical, luminescence; Cytochrome P450 2C9 (Homo sapiens), P11712; recombinant CYP2C9, luciferin-H conversion; stronger effect = higher value; factor 1 = untreated enzyme, 0 = blocked; activation factor at 5 µM; hit rate 1.4% among 96,000; AID 1024, 2008;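 active means activation factor of 2 or more for CYP2C9 at a 5 µM dose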
# Target sequence (P11712 whole entry, looked up): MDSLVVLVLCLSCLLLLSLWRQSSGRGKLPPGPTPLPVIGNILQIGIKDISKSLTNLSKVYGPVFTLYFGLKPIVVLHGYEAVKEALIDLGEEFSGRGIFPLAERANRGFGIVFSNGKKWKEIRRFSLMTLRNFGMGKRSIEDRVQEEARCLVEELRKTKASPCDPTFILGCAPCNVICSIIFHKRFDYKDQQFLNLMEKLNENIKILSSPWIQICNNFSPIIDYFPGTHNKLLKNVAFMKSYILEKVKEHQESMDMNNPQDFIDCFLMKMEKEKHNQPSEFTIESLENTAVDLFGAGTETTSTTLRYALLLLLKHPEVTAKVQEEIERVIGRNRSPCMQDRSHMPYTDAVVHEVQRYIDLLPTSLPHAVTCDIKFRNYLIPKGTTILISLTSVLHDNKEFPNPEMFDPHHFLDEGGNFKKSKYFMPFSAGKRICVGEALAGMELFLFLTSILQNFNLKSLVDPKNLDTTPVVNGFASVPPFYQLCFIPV
# CYP2C19 act: human CYP2C19 activators, primary screen, biochemical, luminescence | recombinant CYP2C19, luciferin-H EGE luminescence; stronger effect = higher value; 0 = fully inhibited enzyme, 1 = untreated enzyme | 96,000 tested, under 10 active | activation factor at 5 µM;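 active means activation factor of at least 2 at 5 µM in the primary screen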
# Ecoli tolC: growth inhibitors of E. coli tolC mutant, primary screen, strain BW25113 ΔtolC::kan, 384-well; OD615; growth inhibition, % at 10 µM (by protocol); hit rate 2.2% among 65,000;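 active means growth inhibition at or above a cutoff equal to the mean over every tested compound plus 3 SD, cut at about 60% in these data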;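 further: growth measured after 20 h incubation at 37 °C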
#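 Test system: E. coli BW25113 ΔtolC::kan bacteria; incubation: 37 °C, 20 h exposure; medium: LB broth supplemented with 50 µg/mL kanamycin; read-out basis: percent growth inhibition; signal: A615 absorbance measurement; compound: 10 µM final, single dose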
# CYP2C9 inh: blockers of cytochrome P450 2C9 activity – biochemical, luminescence, ADME assay, primary screen | inhibition, % at 5 µM | CYP2C9 Supersomes, luciferin-H conversion | P11712 | hit rate 20% among 96,000;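 active means blocking of liver enzyme CYP2C9 beyond about 50% at 5 µM, limit read from the data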
# CYP2C19 inh: blockers of cytochrome P450 2C19 activity – biochemical, luminescence, ADME assay, primary screen; P33261; CYP2C19 Supersomes, luciferin-H EGE luminescence, 30 min; inhibition, % at 5 µM; hit rate 21% among 96,000; AID 778, 2007;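 active means CYP2C19 inhibition above a set limit at 5 µM in the primary screen, cut at about 50% in these data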
# Ecoli WT expand: growth inhibitors of wild-type E. coli, primary screen, strain BW25113, expanded library, OD600; OD600 absorbance; growth inhibition, % at 100 µM; hit rate 0.15% among 98,000; AID 710, 2007;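 active means growth inhibition above about 50% at one test dose, limit read from the data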;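 further: growth measured after 20 h incubation at 37 °C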
# Hits are given with their value; – = inactive; · = no result given. A selection: hits, their analogues and other compounds. The true share with any hit is near 29%.
SMILES,CYP2C9 act,CYP2C19 act,Ecoli tolC,CYP2C9 inh,CYP2C19 inh,Ecoli WT expand
Clc1cccc(Cl)c1CSc1nnc(CN2CCOCC2)n1-c1ccccc1,–,–,·,–,–,–
O=C(OCn1ncc(Cl)c(Cl)c1=O)c1ccc(C(F)(F)F)cc1,–,–,·,–,83.1,–
COc1ccc(S(=O)(=O)N(C)CC(=O)NC2CCCCC2)cc1OC,–,–,–,–,–,–
COc1ccc(C)cc1-n1nnnc1SCC(=O)N1CCC(C(=O)Nc2nccs2)CC1,–,–,–,–,–,–
CCCCC1(Cc2cccc([N+](=O)[O-])c2)C(=O)N(c2ccccc2)N(c2ccccc2)C1=O,–,–,·,80,80,–
CC(C)(C)C1CCC(=NNc2ncc(C(F)(F)F)cc2Cl)CC1 (stereo not drawn),–,–,·,–,–,–
CCc1noc(C)c1C(=O)Nc1ncc(C)s1,–,–,–,–,–,–
Cc1cc2oc(=O)cc(Cn3ccnc3)c2cc1C,–,–,–,56.6,100.4,–
COc1cc(C2Nc3ccccc3C(=O)N2c2ccc3c(c2)OCCO3)ccc1OCC(C)C (stereo not drawn),–,–,·,99,70,–
CC(C)(C)NC(=O)NC(=O)COC(=O)c1cc(=O)[nH]c2ccccc12,–,–,·,–,–,–
CCc1cc(-c2n[nH]c(=S)n2-c2cccc(C)c2)cs1,–,–,·,–,63,–
CCOc1cc(C2CC(=O)c3c(ccc4ccccc34)N2)ccc1O (stereo not drawn),–,–,·,65.3,–,–
COc1ccc(C(c2nnnn2C2CCCC2)N2CCN(C3CCCC3)CC2)cc1OC (stereo not drawn),–,–,–,–,–,–
CC1(C)CC(=O)C2=C(C1)N(C1CCCCC1)C(=O)C2(O)C(F)(F)F (stereo not drawn),–,–,·,–,–,–
CCN(CCCNC(=O)C1CCN(S(=O)(=O)N2CCC3(CC2)OCCO3)CC1)c1ccccc1,–,–,–,–,53,–
CC(C)(C)c1cn(-c2ccc(Cl)cc2)c(=S)[nH]1,–,–,·,–,73,–
CCN(CC)C(=O)CN(c1cc2c(cc1OC)oc1ccccc12)S(=O)(=O)c1ccc(C)cc1,–,–,·,–,–,–
O=C(COc1ccc(S(=O)(=O)N2CCOCC2)cc1)Nc1ccc(Cl)c(C(F)(F)F)c1,–,–,–,53.1,–,–
O=C(COC(=O)[C@H](Cc1c[nH]c2ccccc12)NC(=O)c1ccc(Cl)cc1)Nc1ccc2c(c1)OCO2,–,–,·,98,–,–
CCOc1ccc(OCc2ccc(C(=O)Nc3cccnc3)o2)cc1,–,–,·,–,–,–
CC1Cc2ccccc2N1S(=O)(=O)c1cccc(C(=O)OCC(=O)NC2CCS(=O)(=O)C2)c1 (stereo not drawn),–,–,–,63,60,–
CC(C)CCn1cnc2c(c1=O)c1nc3ccccc3nc1n2Cc1ccc2c(c1)OCO2,–,–,–,–,–,–
c1coc(-c2nnc3sc(C4CCCCC4)nn23)c1,–,–,–,–,–,–
CC(C)c1nc(NCCN2CCOCC2)c(C#N)c2c1COC(C)(C)C2,–,–,–,–,–,–
Cc1nc2ccccn2c1/C(O)=C1\C(=O)C(=O)N(CCCN(C)C)C1c1ccc(F)cc1 (stereo not drawn),·,·,–,·,·,·
SMILES,CYP2C9 act,CYP2C19 act,Ecoli tolC,CYP2C9 inh,CYP2C19 inh,Ecoli WT expand
CCc1ccccc1NC(=O)CN(c1cccc(OC)c1)S(C)(=O)=O,–,–,–,62.6,86.3,–
COc1ccc(-n2nc(C(=O)N3CCN(Cc4ccc5c(c4)OCO5)CC3)c3ccccc3c2=O)cc1,–,–,–,74,–,–
O=C(CSC(=S)N1CCOCC1)N1N=CCC1c1ccccc1 (stereo not drawn),–,–,·,–,–,–
CC1=C(C(=O)OCCOC(C)C)C(c2cccnc2)C2=C(CCCC2=O)N1 (stereo not drawn),–,–,–,56,70,–
Cc1ccc2c(c1Br)/C(=N/N1C(=O)c3ccccc3C1=O)C(=O)N2,–,–,·,51,–,–
Cc1cc(C(=O)COC(=O)CN(C)S(=O)(=O)c2ccc(Cl)cc2)c(C)n1Cc1cccs1,–,–,–,–,74,–
COc1cc(C=O)ccc1OCc1c(C)noc1C,–,–,·,–,84.7,–
COc1ccc(NC(=O)CN(Cc2ccccc2)S(C)(=O)=O)cc1,–,–,·,–,79.0,–
CC1=C(C(=O)Nc2ccc(C)cc2C)C(c2ccc([N+](=O)[O-])cc2)n2ncnc2N1 (stereo not drawn),–,–,·,–,–,–
Cc1cc(Cl)c(S(=O)(=O)N2CCCC2)cc1OCC(=O)NC1CCCCC1,–,–,·,77,95,–
CN(C)c1ccc(NC(=O)Cn2cc3c(n2)CCCC3)cc1,–,–,–,–,92,–
CCC(C)(C)n1nnnc1C(c1cc2ccc(OC)cc2[nH]c1=O)N1CCc2ccccc2C1 (stereo not drawn),–,–,77.5,72.9,–,–
CN(CC(=O)Nc1ccncc1)S(=O)(=O)c1ccc(Br)cc1,–,–,·,77,100,–
Cc1ccc(-c2c3c(nc4sc(C(N)=O)c(N)c24)CCC3)cc1,–,–,·,–,–,–
Cc1ccn2c(C(=O)CSc3ccc(Cl)cc3)c(C)nc2c1,–,–,·,–,–,–
CCOC(=O)N1CCN(S(=O)(=O)c2ccc(OC)c(Cl)c2)CC1,–,–,–,–,98,–
CCC1(C)Cc2ccccc2-c2nc(-c3ccccc3)oc(=O)c21 (stereo not drawn),–,–,·,–,–,–
O=C(CNCC1CCCO1)Nc1ccccc1N1CCCCCC1 (stereo not drawn),–,–,·,–,–,–
Cc1ccc(Cl)cc1N1CCN(C(=O)C2CCN(S(=O)(=O)c3cccnc3)CC2)CC1,–,–,–,55,61,–
O=C(O)COc1ccc(/C=N/NC(=O)C2CCCN2S(=O)(=O)c2ccc(Cl)cc2)cc1 (stereo not drawn),–,–,·,–,–,–
NC(=O)c1ccc(OCC(F)(F)C(F)(F)C(F)(F)C(F)(F)C(F)(F)C(F)F)cc1,–,–,–,–,55.2,–
COCCCn1c2nc3ccccc3nc2c2c(=O)n(-c3ccccc3OC)cnc21,–,–,–,–,54,–
Cc1ccc(S(=O)(=O)N(C)c2ccc(NS(C)(=O)=O)cc2)cc1,2,–,–,–,66.3,–
COc1ccc2[nH]c(=O)c(CNc3cccc(C)c3)cc2c1,–,–,·,–,82,–
Cc1cccc(NC(=O)CCCCCN2C(=O)c3ccccc3C2=O)n1,–,–,–,79,–,–
SMILES,CYP2C9 act,CYP2C19 act,Ecoli tolC,CYP2C9 inh,CYP2C19 inh,Ecoli WT expand
O=C(Cc1ccc(Cl)cc1)NCC(=O)N1CCCC1,–,–,–,–,–,–
Cn1c(C(=O)OC(C(=O)NCc2ccco2)c2ccncc2)cc2sccc21 (stereo not drawn),–,–,·,90,98,–
COc1c(N2CCN(C(=S)Nc3ccc(F)cc3)C(C)C2)c(F)cc2c(=O)c(C(=O)O)cn(C3CC3)c12 (stereo not drawn),–,–,·,–,–,99
CCNc1nc(NC(C)C)nc(N(C#N)CCOc2ccccc2)n1,–,–,·,–,59.8,–
Cc1ccc(CNC(=O)C2CCCN(S(=O)(=O)c3cnc[nH]3)C2)cc1 (stereo not drawn),–,–,–,67,96,–
Cc1nonc1NC(=O)OC1CCCCC1,–,–,–,–,–,–
COC(=O)COc1ccc(S(=O)(=O)NCc2ccco2)cc1,–,–,–,–,60,–
